Sampled rows, rich in hits. Any-hit rate of the full collection: about 1.3%.
Furin inhibitor = human furin inhibitors, primary screen, biochemical, fluorescence intensity | AID 463115, 2010 | P09958 | purified furin, fluorogenic substrate cleavage | 220,000 tested, 0.061% active | inhibition, % at 20 µM or 30 µM; in the data active = inhibition above about 25%
Target sequence (P09958 108-714 limits assumed): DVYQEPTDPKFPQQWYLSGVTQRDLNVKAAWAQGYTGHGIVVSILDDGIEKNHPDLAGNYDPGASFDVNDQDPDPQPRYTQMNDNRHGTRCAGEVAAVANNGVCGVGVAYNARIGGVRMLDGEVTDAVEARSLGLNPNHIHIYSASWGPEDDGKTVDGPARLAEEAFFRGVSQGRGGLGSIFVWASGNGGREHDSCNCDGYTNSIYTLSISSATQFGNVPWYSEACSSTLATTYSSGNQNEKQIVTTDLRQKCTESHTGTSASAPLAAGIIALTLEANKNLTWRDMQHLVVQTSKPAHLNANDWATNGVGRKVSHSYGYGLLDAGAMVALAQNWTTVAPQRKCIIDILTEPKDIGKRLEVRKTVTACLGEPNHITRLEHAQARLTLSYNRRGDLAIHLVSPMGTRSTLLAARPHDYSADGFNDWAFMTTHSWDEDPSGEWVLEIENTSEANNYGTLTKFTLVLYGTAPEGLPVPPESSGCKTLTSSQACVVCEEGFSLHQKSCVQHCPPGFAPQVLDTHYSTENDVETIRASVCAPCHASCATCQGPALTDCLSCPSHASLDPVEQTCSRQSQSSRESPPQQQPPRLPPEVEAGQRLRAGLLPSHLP
EP2 mod = EP2 receptor modulators, cAMP readout, primary screen, cell-based, HTRF cAMP, PGE2 stimulation; AID 940, 2007; Prostaglandin E2 receptor EP2 subtype (Homo sapiens), P43116; 260,000 tested, 0.83% active; induction, % at 25 µM; EP2-expressing cells, cAMP HTRF FRET, PGE2 co-stimulation;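 active = compounds whose cAMP rise, as percent of the full-agonist control response, exceeds 60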;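 note: rat C6 glioma line stably carrying human EP2 under a CMV promoter; the protocol text gives 20 µM as final concentration; 100% = response of wells given 1 µM PGE2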
JMJD2C inh = inhibitors of GASC-1 histone demethylase, primary screen, biochemical, fluorescence, DELFIA europium; Lysine-specific demethylase 4C (Homo sapiens), Q9H3R0; GST-JMJD2C(1-420) H3K9me3 demethylation; inhibition, % at 2.35 µM; 330,000 tested, 0.069% active; AID 2099, 2009;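 active = more than half of a compound's replicate wells show inhibition beyond 50%, single wells judged on their own value; inconclusive = some, but no more than half, of replicates pass 50% inhibition; inactive = no replicate passes 50% inhibition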;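 note: signal counts dimethyl H3K9 product captured on neutravidin plate; 0% = median of DMSO wells and 100% = 0.3 times that DMSO median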
EP2 antag = human EP2 receptor antagonists, primary screen, TR-FRET cAMP, C6 glioma cells. Prostaglandin E2 receptor EP2 subtype (Homo sapiens), P43116. C6 glioma cells expressing human EP2; cells stimulated with saturating PGE2. inhibition, % at 25 µM. 260,000 tested, 0.52% active. AID 1422, 2008;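 active = percent inhibition above 40 after rounding to a whole number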;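 note: rat C6 glioma host cells with rolipram phosphodiesterase inhibitor present; the protocol text gives 20 µM as final concentration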
NR2E3 ag-1 = inhibitors of NR2E3-RetCOR corepressor binding, primary screen, NR2E3 agonist project, biochemical, TR-FRET, GST-NR2E3, biotin-RetCOR | 1536-well | inhibition of corepressor binding, % at 4.78 µM | 320,000 tested, 0.12% active;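 active = percent inhibition above the cutoff of mean plus 3 SD of all tested compounds, set per screening campaign, cut at about 20% in these data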;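 note: 0% = DMSO wells and 100% = biotin wells as full block of FRET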
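Format: 1536-well format; test system: GST-NR2E3 and biotin-RetCOR proteins; read-out basis: percent inhibition of TR-FRET ratio; timing: 5 h incubation at 4 °C; detection: time-resolved FRET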
NR2E3 ag-2 = NR2E3 agonists in two-hybrid cells, primary screen, cell-based, luminescence, CHO-S, Gal4-NCOR/VP16-NR2E3; Photoreceptor-specific nuclear receptor (Homo sapiens), Q9Y5X4; luciferase; inhibition of corepressor binding, % at 3.98 µM; 360,000 tested, 0.35% active; AID 602229, 2012;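 active = inhibition above the mean of all tested compounds plus 3 SD, cut at about 70% in these data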;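 note: 0% = DMSO with NR2E3 transfected cells and 100% = cells lacking NR2E3 construct; higher means lower luciferase signal from less NR2E3 corepressor binding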
EP2 confirm = cAMP induction in EP2, EP4, beta2-AR and parental cells, confirmation, counter-screen for EP2 modulator project, cell-based, five parallel assays, C6 glioma, HEK293; shares compounds with EP2 mod; cAMP HTRF induction; plus low (about EC15) PGE2 agonist; calls only at 20 µM (by protocol); 1,300 tested, 47% active;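 active = cAMP induction above 50% in the main assay while under 30% in all four parallel counter assays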;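 note: rat C6 glioma cells stably expressing human EP2 receptor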
* = called active by the depositor; i = inactive; ? = inconclusive; . = no result given; + = active, no number; ! = not confirmed by another sample.

SMILES	Furin inhibitor	EP2 mod	JMJD2C inh	EP2 antag	NR2E3 ag-1	NR2E3 ag-2	EP2 confirm
COc1ccc(Nc2nc(-c3cc4cccc(OC)c4oc3=O)cs2)cc1	11.0	70.5*	-4.3	6.0	-2.2	-22.3	+
CCOC(=O)c1cc2sc(C)cc2n1C(C)C(=O)OCC (stereo unspecified)	10.8	64.9*	4.4	6.5	0.0	-8.6	i
Cc1cccc(-n2c(CCc3ccccc3)nnc2SCC(=O)c2ccccc2)c1	-3.2	64.3*	1.5	8.4	-1.4	-29.8	i
Cc1ccc(S(=O)(=O)n2c3ccc(Cl)cc3c3nc(C)sc32)cc1	-18.9	89.9*	-33.4	3.5	.	4.8	+
COc1ccc(NC(=O)CSc2nnnn2-c2ccc3c(c2)OCO3)cc1	.	-19.6	.	14.0	.	.	.
O=C(Nc1ccccc1Br)c1ccccc1-c1ccccc1	-22.6	70.2*	24.0	9.5	1.0	-29.7	+
COc1ccc(C2CC(C(F)(F)F)n3nc(C(N)=O)c(Cl)c3N2)cc1OC (stereo unspecified)	-28.4	74.8*	4.1	3.7	2.4	4.8	i
COc1ccccc1C(CC(=O)c1ccccc1)CC(=O)c1ccccc1	-11.8	67.1*	1.6	5.0	0.9	-23.7	+
Cc1cccc(/N=C/c2c(O)ccc3oc4c(c23)CCCC4)n1	-29.2	72.9*	-16.6	7.2	0.6	-2.0	+
COC(=O)c1c(NC(=O)c2cccs2)sc2c1CCC(C)C2 (stereo unspecified)	-15.8	64.4*	-0.4	10.4	1.7	-9.6	i
O=C(O)C1CCc2sc3[nH]c(=S)n(-c4ccccc4)c(=O)c3c21 (stereo unspecified)	-11.8	27.3	-19.5	9.3	0.2	-11.6	.
C=CCOc1c(Br)cc(/C=N/n2c(CC)n[nH]c2=S)cc1Br	-19.1	75.0*	0.5	3.8	-2.1	4.9	+
CCCC(c1nnnn1C(C)(C)CC)N1CCN(Cc2ccc3c(c2)OCO3)CC1 (stereo unspecified)	.	-35.6	.	6.3	.	.	.
O=C(CN1CCC(c2ccc(F)cc2)CC1)N1CCCC1	.	-24.2	.	.	.	.	.
O=C(c1ccco1)N(Cc1cccc([N+](=O)[O-])c1)c1ccc(Br)cc1	-13.6	66.0*	0.8	2.4	3.2	-11.4	+
c1ccc(-c2csc3ncnc(N4CCc5ccccc5C4)c23)cc1	-12.6	71.8*	-1.9	6.2	-0.8	-29.7	+
CC(Sc1nc2ccccc2n1C)C(=O)NC(c1ccccc1)c1ccccc1 (stereo unspecified)	-10.3	72.1*	9.3	4.1	-2.6	-2.8	+
Oc1ccc(/C=N/N2CCN(C3c4ccccc4-c4ccccc43)CC2)c(O)c1	-10.5	66.2*	-15.1	6.2	0.4	-5.7	i
COCCNC(=O)Cn1cc(/C=C2\C(=O)NC(=S)N(c3ccccc3)C2=O)c2ccccc21	.	-59.6	.	7.2	.	.	.
CC(C)OC(=O)c1c(NC(=O)c2ccco2)sc2c1CCCCC2	-6.6	57.6	0.9	13.6	-0.8	-34.4	i
COc1ccc(OCc2nnc(SCc3ccc(F)cc3)n2C)cc1	.	-36.0	.	11.3	.	.	.
C=CCn1c(-c2ccccc2)cc(SC)c(C#N)c1=O	-13.9	60.3	2.1	13.2	-0.2	-13.9	.
Cc1cc(-c2ccccc2)nc2cc(C(=O)N(Cc3ccccc3)Cc3ccccc3)nn12	-3.2	72.2*	-3.2	6.9	-5.2	-1.3	+
N#Cc1sc2nc(C3CC3)cc(-c3ccc(Cl)cc3)c2c1N	-12.9	75.7*	-0.5	11.2	2.5	11.9	i
C=CCc1cccc2cc(C(=O)Nc3cccc(C(=O)O)c3)c(=O)oc12	-12.2	100.5*	0.0	4.6	2.6	.	.
SMILES	Furin inhibitor	EP2 mod	JMJD2C inh	EP2 antag	NR2E3 ag-1	NR2E3 ag-2	EP2 confirm
CCCc1nc(N2CCN(C(=O)c3cccnc3)CC2)c2c(C)c(C)sc2n1	.	-9.6	.	8.3	.	.	.
COC(=O)CSc1nnc2n(C3CCCCC3)c(=O)c3c4c(sc3n12)CCCC4	-6.2	31.1	15.7	15.1	0.1	-4.0	.
O=S(=O)(c1ccc(Cl)cc1)c1ccc(N2CCSCC2)cc1	.	-83.0	.	10.7	.	.	.
CN(C(=O)CSc1ncnc2sc3c(c12)CCC3)c1nc(-c2ccccc2)cs1	.	4.4	.	9.3	.	.	.
Cc1noc(C)c1CSc1nc2ccccc2c(=O)n1-c1ccc(F)cc1F	-21.6	56.2	-1.3	.	-0.4	-95.9	+
COc1ccc(CSC2=C(C#N)C(=O)NC3(CCCCC3)S2)cc1	.	53.7	.	37.4	.	-28.6	i
CCN(CC)S(=O)(=O)c1ccc(C(=O)Nc2cc3oc4ccccc4c3cc2OC)cc1	-10.1	4.3	12.4	4.6	-3.1	12.4	.
CN(C)CCOc1nc2c(c(=O)n(C)c(=O)n2C)n1Cc1cccc2ccccc12	.	-72.5	.	7.9	.	.	.
CCN(CC)C(=O)CN(c1cc2c(cc1OC)oc1ccccc12)S(=O)(=O)c1ccc(C)cc1	-6.0	91.4*	12.9	5.5	-2.1	33.8	i
CN1C(=O)C2C3c4ccccc4C(c4ccccc43)[C@@H]2C1=O (stereo partly specified)	.	.	1.0	.	-4.1	-30.2	.
Cc1ccc(-c2cc3nn(-c4ccccc4)c(N)c3c(=O)o2)cc1	-8.7	66.2*	-1.4	20.7	0.0	-88.9	i
COc1ccc(-c2noc(-c3ccccc3-c3ccccc3)n2)cc1OC	-4.7	77.2*	26.5	.	0.3	-24.2	+
O=C(Nc1cccc(Cl)c1N1CCCCC1)c1ccc2c(c1)OCCO2	-1.2	74.4*	-6.2	4.6	5.1	-7.2	i
CC(Sc1nnc(-c2cccs2)n1Cc1ccccc1)C(=O)NCc1ccc2c(c1)OCO2 (stereo unspecified)	-17.3	69.5*	-5.2	2.4	0.2	-4.2	i
COc1cccc(-n2nnc3c(=O)n(Cc4ccc(Cl)cc4)cnc32)c1	-20.3	19.5	14.5	5.5	-0.3	-9.5	.
COc1ccc(N=c2oc3ccccc3cc2C(=O)NCc2ccco2)cc1	.	78.3*	.	10.6	.	.	.
